In ChEMBL document CHEMBL4392855, “Scaffold hopping of fused piperidine-type NK3 receptor antagonists to reduce environmental impact” (Bioorg Med Chem, 2019):

Key:
[1] = Photo-stability in 50 mM pH 7.4 phosphate buffer assessed as compound degradation at 30 uM under UV-light irradiation by HPLC analysis; type: physicochemical; details: pH 7.4, 30 µM
Procedure, shortened: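 Compound at 30 μM in 50 mM phosphate buffer pH 7.4/EtOH 70:30 (0.1% DMSO) was exposed to a mercury xenon lamp (1500 W/m^2). Aliquots sampled at intervals were diluted 1:1 with MeCN and run on HPLC with 254 nm detection. Ratios were calculated from calibration curves.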

[2] = Stability in pH 4 acetate buffer assessed as compound degradation at 30 uM by HPLC analysis; type: physicochemical; details: pH 4, 30 µM
[3] = Stability in pH 7.4 phosphate buffer assessed as compound degradation at 30 uM by HPLC analysis; type: physicochemical; details: pH 7.4, 30 µM
[4] = Stability in pH 10 carbonate buffer assessed as compound degradation at 30 uM by HPLC analysis; type: physicochemical; details: pH 10, 30 µM
[5] = Stability in rat serum assessed as compound degradation at 50 uM by HPLC analysis; type: ADME, cell-free
Neuromedin-K receptor [6] = target: T1, Neuromedin-K receptor (Homo sapiens, UniProt P29371); test: Antagonistic activity against NK3R (unknown origin) expressed in CHO cells assessed as inhibition of NKB-induced intracellular calcium flux by Calcium 4 assay; type: functional, cell-based
T1 sequence (P29371 whole entry): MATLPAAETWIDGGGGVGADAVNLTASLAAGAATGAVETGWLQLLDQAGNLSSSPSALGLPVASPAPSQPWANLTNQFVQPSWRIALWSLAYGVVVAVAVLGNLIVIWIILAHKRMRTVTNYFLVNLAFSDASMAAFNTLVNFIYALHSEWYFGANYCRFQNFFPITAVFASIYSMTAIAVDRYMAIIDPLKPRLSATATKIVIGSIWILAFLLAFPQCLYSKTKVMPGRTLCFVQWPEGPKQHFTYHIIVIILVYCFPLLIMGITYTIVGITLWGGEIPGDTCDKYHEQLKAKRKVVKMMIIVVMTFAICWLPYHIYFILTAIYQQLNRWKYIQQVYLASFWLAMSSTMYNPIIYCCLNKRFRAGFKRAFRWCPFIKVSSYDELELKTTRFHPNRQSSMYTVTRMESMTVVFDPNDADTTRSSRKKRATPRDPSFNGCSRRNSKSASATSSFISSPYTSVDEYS

[7] = Photo-stability in 50 mM pH 7.4 phosphate buffer assessed as compound degradation at 30 uM exposed to xenon lamp irrational (> 325 nm) by HPLC analysis; type: physicochemical; details: pH 7.4, 30 µM
Procedure, shortened: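 Compound at 30 μM in 50 mM phosphate buffer pH 7.4/EtOH 70:30 (0.1% DMSO) was irradiated with a xenon arc lamp (900 W/m^2), with filters cutting wavelengths below 325 nm. Aliquots taken at intervals were diluted with MeCN and analysed by HPLC with 254 nm UV detection. Remaining amounts were taken from calibration curves.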

Neuromedin-K receptor [8] = target: T1, Neuromedin-K receptor; test: Antagonistic activity against NK3R (unknown origin) expressed in CHO cells assessed as inhibition of NKB-induced intracellular calcium flux under UV-light irradiation by Calcium 4 assay; type: functional, cell-based

CC1c2nnn(-c3ccc4ccccc4n3)c2CCN1C(=O)c1ccc(F)cc1 (stereo unspecified)
Stability [1]: Stable
Stability [2]: Stable
Stability [3]: Stable
Stability [4]: Stable
Stability [5]: Stable
IC50 (Neuromedin-K receptor [6]): 4.1 µM

CC1c2noc(-c3ccc4ccccc4n3)c2CCN1C(=O)c1ccc(F)cc1 (stereo unspecified)
Stability [1]: Unstable
Stability [7]: Unstable
IC50 (Neuromedin-K receptor [8]): > 100 µM
Stability [2]: Stable
Stability [3]: Stable
Stability [4]: Stable
Stability [5]: Stable
IC50 (Neuromedin-K receptor [6]): 10.3 µM

C[C@H]1c2noc(-c3ccc4ccccc4n3)c2CCN1C(=O)c1ccc(F)cc1
Stability [2]: Stable
Stability [3]: Stable
Stability [4]: Stable
Stability [5]: Stable
IC50 (Neuromedin-K receptor [6]): 13.7 µM

C[C@@H]1c2nnc(-c3ccc4ccccc4n3)n2CCN1C(=O)c1ccc(F)cc1
Stability [1]: Stable
Stability [2]: Stable
Stability [3]: Stable
Stability [4]: Stable
Stability [5]: Stable
IC50 (Neuromedin-K receptor [6]): 0.26 µM

C[C@@H]1c2noc(-c3ccc4ccccc4n3)c2CCN1C(=O)c1ccc(F)cc1
Stability [2]: Stable
Stability [3]: Stable
Stability [4]: Stable
Stability [5]: Stable
IC50 (Neuromedin-K receptor [6]): 11.8 µM

CC1c2onc(-c3ccc4ccccc4n3)c2CCN1C(=O)c1ccc(F)cc1 (stereo unspecified)
Stability [1]: Stable
Stability [2]: Stable
Stability [3]: Stable
Stability [4]: Stable
Stability [5]: Stable
IC50 (Neuromedin-K receptor [6]): 8.2 µM
